Laboratory results taken from ChEMBL document CHEMBL1122371, “Inhibition of renin by angiotensinogen peptide fragments containing the hydroxy amino acid residue 5-amino-3-hydroxy-7-methyloctanoic acid” (J Med Chem, 1983).

Assays:
[1] = target: Renin (Sus scrofa); assay: Inhibitory activity against hog kidney renin (Non-competitive inhibition)
[2] = target: T1, Renin (Homo sapiens, UniProt P00797); assay: Inhibitory activity against human amniotic renin (competitive inhibition)
T1 sequence (P00797 whole entry): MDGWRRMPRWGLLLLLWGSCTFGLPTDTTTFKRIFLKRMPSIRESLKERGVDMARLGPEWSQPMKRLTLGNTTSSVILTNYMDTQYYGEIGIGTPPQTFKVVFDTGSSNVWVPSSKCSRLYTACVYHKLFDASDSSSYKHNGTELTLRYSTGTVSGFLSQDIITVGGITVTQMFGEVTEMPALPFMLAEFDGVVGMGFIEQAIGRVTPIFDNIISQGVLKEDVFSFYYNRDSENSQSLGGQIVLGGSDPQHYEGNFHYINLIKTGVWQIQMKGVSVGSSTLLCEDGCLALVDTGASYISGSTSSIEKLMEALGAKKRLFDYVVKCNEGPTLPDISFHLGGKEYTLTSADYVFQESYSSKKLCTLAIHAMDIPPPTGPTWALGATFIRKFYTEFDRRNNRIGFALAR
Procedure, shortened: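 Angiotensin I generation is reported as nmol/unit enzyme/min for hog kidney renin and nmol/mL/h for human amniotic renin. Points are means of three determinations. Lines are fitted by linear regression, and Ki is the −[I] at their intersection.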

Compound	Ki [1] [µM]	Ki [2] [µM]
COC(=O)[C@H](Cc1ccccc1)NC(=O)[C@@H](NC(=O)CC(O)CC(N)CC(C)C)C(C)C (some centres undefined)	170	95
COC(=O)[C@@H](Cc1ccccc1)NC(=O)[C@H](NC(=O)CC(O)CC(N)CC(C)C)C(C)C (some centres undefined)	1180	1600
